The results in this text go back to ChEMBL document CHEMBL1770108, “Design and synthesis of substituted N-(1,3-diphenyl-1H-pyrazol-5-yl)benzamides as positive allosteric modulators of the metabotropic glutamate receptor subtype 5” (Bioorg Med Chem Lett, 2011).

Test [1] deals with T1, Metabotropic glutamate receptor 5 (Rattus norvegicus, UniProt P31424). As to the kind of experiment: Antagonist activity at rat mGluR5 expressed in HEK293T cells assessed as inhibition of glutamate-induced calcium flux by calcium fluorescence assay. It is filed as functional, cell-based, HEK-293T. A digest of the protocol:
(§1)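 Rat mGluR5-expressing cells loaded with a calcium-sensitive fluorescent dye receive vehicle or test compound. After 2.5 min, an EC20 concentration of glutamate is added, then an EC80 concentration 1 min later. This triple-add protocol allows simultaneous detection of agonist, potentiator and antagonist activity. Intracellular calcium release is read kinetically in every well by an imaging plate reader.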

Test [2] has as its target T1, Metabotropic glutamate receptor 5. As to the kind of experiment: Displacement of [3H]-MPEP from mGluR5 in rat brain. It counts as tissue-based. A digest of the protocol:
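Radioligand displacement binding using [3H]MPEP on rat brain membranes.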

For test [3], the target named is Metabotropic glutamate receptor 5 (Rattus norvegicus) (UniProt P31424). Description: Agonist activity at rat mGluR5 expressed in HEK293T cells assessed as increase of glutamate-induced calcium flux by calcium fluorescence assay relative to control. It is filed as functional, cell-based. The following applies: HEK-293T. A digest of the protocol:
as §1

In test [4] the target is T1, Metabotropic glutamate receptor 5. Description: Agonist activity at rat mGluR5 expressed in HEK293T cells assessed as effect on glutamate-induced calcium flux by calcium fluorescence assay. It counts as functional, cell-based, HEK-293T. A digest of the protocol: as §1

Each structure is given as a SMILES string.

T1 sequence (P31424 whole entry): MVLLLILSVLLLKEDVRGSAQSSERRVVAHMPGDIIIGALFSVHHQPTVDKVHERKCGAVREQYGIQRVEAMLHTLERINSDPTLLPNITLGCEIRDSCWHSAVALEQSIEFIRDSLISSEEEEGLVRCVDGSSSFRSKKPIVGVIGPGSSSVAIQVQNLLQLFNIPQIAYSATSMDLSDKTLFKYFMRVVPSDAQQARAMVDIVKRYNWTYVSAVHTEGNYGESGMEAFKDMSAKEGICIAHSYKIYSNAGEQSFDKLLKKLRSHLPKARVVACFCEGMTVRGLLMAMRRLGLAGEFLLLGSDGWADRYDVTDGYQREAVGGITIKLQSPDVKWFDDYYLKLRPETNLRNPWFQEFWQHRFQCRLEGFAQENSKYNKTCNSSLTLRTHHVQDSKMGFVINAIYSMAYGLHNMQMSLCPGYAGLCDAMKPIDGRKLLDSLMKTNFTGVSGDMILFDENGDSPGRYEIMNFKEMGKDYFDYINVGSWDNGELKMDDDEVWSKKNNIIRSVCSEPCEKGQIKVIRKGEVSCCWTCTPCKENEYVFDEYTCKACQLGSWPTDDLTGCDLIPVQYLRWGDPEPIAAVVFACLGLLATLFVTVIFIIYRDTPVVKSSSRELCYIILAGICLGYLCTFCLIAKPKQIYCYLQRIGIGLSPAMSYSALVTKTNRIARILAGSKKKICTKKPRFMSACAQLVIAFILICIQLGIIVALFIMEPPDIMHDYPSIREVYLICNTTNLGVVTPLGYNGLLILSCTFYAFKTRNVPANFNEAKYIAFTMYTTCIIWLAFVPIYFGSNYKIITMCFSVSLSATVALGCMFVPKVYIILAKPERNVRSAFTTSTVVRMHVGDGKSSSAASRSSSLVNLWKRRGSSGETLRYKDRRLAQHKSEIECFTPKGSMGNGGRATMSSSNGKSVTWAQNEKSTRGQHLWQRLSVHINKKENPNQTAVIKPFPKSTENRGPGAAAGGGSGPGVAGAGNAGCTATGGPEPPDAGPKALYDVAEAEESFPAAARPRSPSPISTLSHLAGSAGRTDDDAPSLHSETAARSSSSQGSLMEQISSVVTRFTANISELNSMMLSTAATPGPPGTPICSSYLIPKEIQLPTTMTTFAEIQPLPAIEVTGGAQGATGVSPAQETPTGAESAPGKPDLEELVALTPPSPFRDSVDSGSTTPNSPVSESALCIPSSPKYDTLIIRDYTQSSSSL
Chain of Metabotropic glutamate receptor 5 (Rattus norvegicus) (P31424 21-1203 limits assumed): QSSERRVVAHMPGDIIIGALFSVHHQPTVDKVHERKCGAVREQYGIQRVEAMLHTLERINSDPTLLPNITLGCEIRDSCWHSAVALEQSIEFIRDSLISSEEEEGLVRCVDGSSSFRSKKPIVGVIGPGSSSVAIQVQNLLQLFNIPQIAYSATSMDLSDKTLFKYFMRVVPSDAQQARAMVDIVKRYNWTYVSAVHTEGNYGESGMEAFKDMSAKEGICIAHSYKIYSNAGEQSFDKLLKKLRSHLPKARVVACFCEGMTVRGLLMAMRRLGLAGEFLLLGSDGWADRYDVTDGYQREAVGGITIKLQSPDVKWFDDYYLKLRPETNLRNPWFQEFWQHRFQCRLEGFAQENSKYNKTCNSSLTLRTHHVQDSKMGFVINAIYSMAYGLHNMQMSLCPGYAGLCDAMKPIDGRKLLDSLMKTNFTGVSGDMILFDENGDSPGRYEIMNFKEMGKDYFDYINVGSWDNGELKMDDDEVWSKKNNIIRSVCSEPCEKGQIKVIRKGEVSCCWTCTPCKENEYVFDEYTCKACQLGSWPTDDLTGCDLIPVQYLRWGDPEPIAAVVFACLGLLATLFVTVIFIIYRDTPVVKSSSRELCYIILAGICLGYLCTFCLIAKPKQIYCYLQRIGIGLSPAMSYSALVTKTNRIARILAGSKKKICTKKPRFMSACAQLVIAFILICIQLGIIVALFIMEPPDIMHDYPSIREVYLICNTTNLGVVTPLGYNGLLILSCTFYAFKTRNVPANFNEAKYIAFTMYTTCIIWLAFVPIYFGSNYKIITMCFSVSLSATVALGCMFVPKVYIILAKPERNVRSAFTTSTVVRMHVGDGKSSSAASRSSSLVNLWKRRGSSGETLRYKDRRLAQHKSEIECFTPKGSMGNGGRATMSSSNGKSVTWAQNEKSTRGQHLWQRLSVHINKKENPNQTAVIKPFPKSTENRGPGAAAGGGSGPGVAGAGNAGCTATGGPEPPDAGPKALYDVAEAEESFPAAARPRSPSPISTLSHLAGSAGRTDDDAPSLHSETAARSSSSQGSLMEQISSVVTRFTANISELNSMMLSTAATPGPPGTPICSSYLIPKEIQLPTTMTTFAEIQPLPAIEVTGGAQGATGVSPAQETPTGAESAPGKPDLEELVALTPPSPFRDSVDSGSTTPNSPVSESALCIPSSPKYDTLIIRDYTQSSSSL

As for `CCc1cccc(NC(=O)c2cc(F)cc(C#N)c2)n1`, the IC50 in test [1] was determined as 169 nM. This compound also displayed an inhibition constant Ki in test [2] of 762 nM.

For `Cc1ccc(NC(=O)c2cc(F)cc(C#N)c2)nc1`, in test [1], the IC50 turned out to be 4170 nM. The compound further registered a Ki in test [2] of 2830 nM.

For `CCCCc1cccc(NC(=O)c2cc(F)cc(C#N)c2)n1`, in test [1], the IC50 was determined as 1550 nM. The Ki in test [2] is 1050 nM.

`N#Cc1cc(C(=O)Nc2cc(-c3ccccc3)nn2-c2ccccc2Cl)ccc1-c1ccc(F)cc1`: the Activity in test [3] was 68%. Moreover, the concentration for a half-maximal effect (EC50) in test [4] was 2430 nM. In test [2], this compound registered a Ki of 23 nM.

Consider `N#Cc1cc(C(=O)Nc2cc(-c3ccccc3)nn2-c2ccccc2Cl)ccc1-c1cccc2ccccc12`, for which, in test [3], the Activity came out at 50.2%. The EC50 in test [4] was determined as 2170 nM. In test [2], this compound came in with a Ki greater than 10000 nM.

`N#Cc1cc(C(=O)Nc2cc(-c3ccccc3)nn2-c2ccccc2Cl)ccc1-c1cccc(F)c1`: the concentration giving a half-maximal response (EC50) in test [4] is greater than 30000 nM. Besides, affinity in test [2] was put at a Ki of 2060 nM.

For the compound `N#Cc1cc(C(=O)Nc2cc(-c3ccccc3)nn2-c2ccccc2Cl)ccc1-c1ccccc1`, in test [3], the Activity stood at 61.8%. For the same compound, the EC50 in test [4] is 4140 nM. For the same compound, the inhibitory constant (Ki) in test [2] was found to be 37 nM.

Take `CCCc1cccc(NC(=O)c2cc(F)cc(C#N)c2)n1`: in test [1], the IC50 came out at 165 nM. Moreover, in test [2], the Ki stood at 325 nM.

Take `O=C(Nc1cc(-c2ccccc2)nn1-c1ccccc1Cl)c1cc(-c2cc(F)cc(F)c2)ccn1`: the Activity in test [3] amounted to 67.6%. Also, in test [4], the EC50 was 646 nM. The compound further displayed a Ki in test [2] of 344 nM.
